Data: ChEMBL document CHEMBL5724801, “EUbOPEN Chemogenomics Library - Multiplex” (2024)
Values joined by “and” are separate entries in the source; they are usually repeats but may differ in a detail not shown here. Equal values may be shown once.

Test system: Fibroblast
Assay: Multiplex assay against human fibroblast
Assay type: toxicity, cell-based
Summary of the method: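 Four dyes were applied at seeding to live cells: Hoechst33342, BioTracker Green Microtubule Cytoskeleton Dye, MitoTracker Red and Annexin V Alexa Fluor 680. Imaging after compound addition used a CQ1 microscope at 37°C and 5% CO2. CellPathfinder machine-learning gating then sorted cells into Hoechst high-intensity objects or normal cells, normal cells into healthy, pyknosed or fragmented nuclei, and pyknosed cells into mitotic or apoptotic, with tubulin, mitochondrial-mass and membrane-permeability phenotypes given as per cents of healthy-nucleus cells.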

[1] = 12 h, 1 µM, compound concentration 1 uM
[2] = 12 h, 10 µM, compound concentration 10 uM
[3] = 24 h, 1 µM, compound concentration 1 uM
[4] = 24 h, 10 µM, compound concentration 10 uM
[5] = 48 h, 1 µM, compound concentration 1 uM
[6] = 48 h, 10 µM, compound concentration 10 uM

COc1cc2ncnc(Nc3ccc(Oc4ccccc4)cc3C)c2cc1OC.Cl
Population Apoptotic (%) [1]: 11.11% and 23.33% | Population Fragmented Nuclei (%) [1]: 12.3% and 7.85% | Population Healthy Nuclei (%) [1]: 63.64% and 76.44% | Population Hoechst High Intensity Objects (%) [1]: 0% | Population Membrane Permeable-Phenotype (%) [1]: 5.04% and 3.42% | Population Mitochondria Different-Phenotype (%) [1]: 8.4% and 12.33% | Population Mitotic Cells (%) [1]: 88.89% and 76.67% | Population Normal (%) [1]: 100% | Population Pyknosed Nuclei (%) [1]: 24.06% and 15.71% | Population Tubulin-Different-Phenotype (%) [1]: 15.13% and 13.7% | Total Cell Count [1]: 187 and 191 | Population Apoptotic (%) [2]: 10.77% and 17.02% | Population Fragmented Nuclei (%) [2]: 14.61% and 11.16% | Population Healthy Nuclei (%) [2]: 48.88% and 68.67% | Population Hoechst High Intensity Objects (%) [2]: 0% | Population Membrane Permeable-Phenotype (%) [2]: 3.45% and 10.62% | Population Mitochondria Different-Phenotype (%) [2]: 29.89% and 25% | Population Mitotic Cells (%) [2]: 89.23% and 82.98% | Population Normal (%) [2]: 100% | Population Pyknosed Nuclei (%) [2]: 36.52% and 20.17% | Population Tubulin-Different-Phenotype (%) [2]: 58.62% and 66.88% | Total Cell Count [2]: 178 and 233 | Population Apoptotic (%) [3]: 0% and 16.67% | Population Fragmented Nuclei (%) [3]: 10.95% and 4.57% | Population Healthy Nuclei (%) [3]: 74.29% and 80.2% | Population Hoechst High Intensity Objects (%) [3]: 0% | Population Membrane Permeable-Phenotype (%) [3]: 5.77% and 1.9% | Population Mitochondria Different-Phenotype (%) [3]: 7.05% and 6.33% | Population Mitotic Cells (%) [3]: 100% and 83.33% | Population Normal (%) [3]: 100% | Population Pyknosed Nuclei (%) [3]: 14.76% and 15.23% | Population Tubulin-Different-Phenotype (%) [3]: 15.38% and 12.66% | Total Cell Count [3]: 210 and 197 | Population Fragmented Nuclei (%) [4]: 20.69% and 12.5% | Population Healthy Nuclei (%) [4]: 59.48% and 79.49% | Population Hoechst High Intensity Objects (%) [4]: 0% | Population Membrane Permeable-Phenotype (%) [4]: 4.35% and 4.03% | Population Mitochondria Different-Phenotype (%) [4]: 25.36% and 23.39% | Population Mitotic Cells (%) [4]: 95.65% and 76% | Population Normal (%) [4]: 100% | Population Pyknosed Nuclei (%) [4]: 19.83% and 8.01% | Population Tubulin-Different-Phenotype (%) [4]: 65.22% and 70.16% | Total Cell Count [4]: 232 and 312 | Population Apoptotic (%) [5]: 14.29% and 18.75% | Population Fragmented Nuclei (%) [5]: 14.46% and 12.14% | Population Healthy Nuclei (%) [5]: 77.11% and 80.1% | Population Hoechst High Intensity Objects (%) [5]: 0% | Population Membrane Permeable-Phenotype (%) [5]: 1.04% and 1.21% | Population Mitochondria Different-Phenotype (%) [5]: 11.98% and 4.85% | Population Mitotic Cells (%) [5]: 85.71% and 81.25% | Population Normal (%) [5]: 100% | Population Pyknosed Nuclei (%) [5]: 8.43% and 7.77% | Population Tubulin-Different-Phenotype (%) [5]: 8.33% and 15.76% | Total Cell Count [5]: 249 and 206 | Population Apoptotic (%) [6]: 14.29% and 28.57% | Population Fragmented Nuclei (%) [6]: 17.05% and 16.67% | Population Healthy Nuclei (%) [6]: 78.98% and 81.45% | Population Hoechst High Intensity Objects (%) [6]: 0% | Population Membrane Permeable-Phenotype (%) [6]: 4.68% and 4.95% | Population Mitochondria Different-Phenotype (%) [6]: 11.15% and 6.93% | Population Mitotic Cells (%) [6]: 85.71% and 71.43% | Population Normal (%) [6]: 100% | Population Pyknosed Nuclei (%) [6]: 3.98% and 1.88% | Population Tubulin-Different-Phenotype (%) [6]: 51.8% and 63.04% | Total Cell Count [6]: 352 and 372
